Published values pooled from the literature.
Each line is one published result; the experiments were not run side by side.
ST14: Suppressor of tumorigenicity 14 protein (ST14, Homo sapiens, UniProt Q9Y5Y6)
CDK2 with cyclin A2: Cyclin-dependent kinase 2, with cyclin A2 (CDK2, Homo sapiens, UniProt P24941)

CNc1ncc2c(/C=C/C(=O)N3CCC(OC)CC3)nn(Cc3cccc(C(F)(F)F)c3)c2n1 — remaining activity (Serine/threonine-protein kinase VRK1 (VRK1, Homo sapiens, UniProt Q99986); enzyme activity; inhibitor; radiometric; 1 µM): 100%
C=CC(=O)N1CCC(COCC(=O)N2CCN(c3nc(-c4cnc(N)nc4C(F)F)nc(N4CCOC[C@@H]4C)n3)CC2)CC1 — remaining binding (ALK tyrosine kinase receptor (ALK, Homo sapiens, UniProt Q9UM73, L1196M); binding; competition with immobilised ligand; 1 µM): 77%
COc1cc(-c2cncc3c2CN(C)Cc2cc(N4CCNCC4)ccc2-3)cc(OC)c1OC — remaining activity (Serine/threonine-protein kinase D3 (PRKD3, Homo sapiens, UniProt O94806); enzyme activity; inhibitor; 1 µM): 92%
N=C(N)NCCC[C@H](NC(=O)[C@@H](NC(=O)[C@H](Cc1cscn1)NC(=O)CCc1ccccc1)C1CCCCC1)C(=O)c1nc2ccccc2s1 — remaining activity (ST14; enzyme activity; inhibitor; 0.1 µM): 32%
CNC(=O)c1cc(Oc2ccc(NC(=O)Nc3ccc(Cl)c(C(F)(F)F)c3)cc2)ccn1 — inhibition (CDK2 with cyclin A2; enzyme activity; inhibitor; 20 nM): 43.1%
CC(C)(NC(=O)[C@H](Cc1cscn1)NC(=O)CCc1ccccc1)C(=O)N[C@@H](CCCNC(=N)N)C(=O)c1nc2ccccc2s1 — remaining activity (ST14; enzyme activity; inhibitor; 0.1 µM): 4%
CC(=O)Nc1c(N)nc(SCC(=O)NN)[nH]c1=O — inhibition (CDK2 with cyclin A2; enzyme activity; inhibitor; 1 µM): 73%
Cc1cc([C@@H](C)Nc2ccccc2C(=O)O)c2nc(N3CCC(F)(F)CC3)c(C#N)c(=O)n2c1 — remaining binding (Mitogen-activated protein kinase 10 (MAPK10, Homo sapiens, UniProt P53779); binding; competition with immobilised ligand; 1 µM): 100%
CC(C)C[C@H](NC(=O)[C@H](Cc1cscn1)NC(=O)CCc1ccccc1)C(=O)N[C@@H](CCCNC(=N)N)C(=O)c1nc2ccccc2s1 — remaining activity (ST14; enzyme activity; inhibitor; 0.1 µM): 5%
